procasp3 activ – procaspase-3 (human) activation; recombinant procaspase-3 D3A, Ac-DEVD-pNA absorbance 405 nm; 0.11% of 330,000 active; activation, % at 8.5 µM;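 active = activation above the mean of all tested compounds plus 3 SD, cut at about 21% in these data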;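 also: 0% = DMSO alone and 100% = DMSO wells spiked with extra 5 µM PC-3 D3A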
Target sequence (P42574 whole entry D9A/D28A/D175A): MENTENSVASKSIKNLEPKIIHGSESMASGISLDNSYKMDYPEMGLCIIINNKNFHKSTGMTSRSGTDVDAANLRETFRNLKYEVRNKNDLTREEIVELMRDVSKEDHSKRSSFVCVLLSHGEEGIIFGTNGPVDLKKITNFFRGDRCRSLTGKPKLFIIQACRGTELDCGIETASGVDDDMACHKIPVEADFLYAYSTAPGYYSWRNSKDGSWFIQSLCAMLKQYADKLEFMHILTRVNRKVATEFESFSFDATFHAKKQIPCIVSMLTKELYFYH
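material = Procaspase-3 D3A mutant | probe or stimulus = Ac-DEVD-pNA | compound = single dose, 8.5 µM nominal compound, 0.8% DMSO | timing = 1 h preincubation, 2 h reaction | measured by = 405 nm absorbance of p-nitroaniline, reads at 0 and 120 min | benchmarks = DMSO-only low control, 5 µM PC-3 D3A high control | repeats = singlicate, each compound tested once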
NR3A LBD binder – modulates the human NR3A ligand-binding domain. NR3A LBD differential scanning fluorimetry, Tm shift; 0% = protein alone, 100% = glycine-bound protein. Tm shift relative to glycine control, % at 25 µM. 2.5% of 340,000 active;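 active = melting temperature shift of at least 10% of the positive control shift, at one fixed dose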
procasp7 counter – counter-screen: procaspase-7 (human) activation; 0.093% of 330,000 active; recombinant procaspase-7, Ac-DEVD-pNA absorbance 405 nm; D23A/D198A/D206A triple mutant, cannot self-cleave; scale: DMSO 0, 5 µM enzyme 100; activation, % at 8.5 µM;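 active = percent activation above the screen-wide mean plus 3 SD, cut at about 25% in these data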
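Assay system: Uncleavable procaspase-7 mutant enzyme | Input: 2 µM procaspase-7 mutant as dispensed | Timing: 1 h compound preincubation, 2 h substrate cleavage, 25 °C | Repeats: One well per compound | Control set: DMSO wells as 0%, DMSO with 5 µM added PC-7 as 100% | Technique: Epi-absorbance of released pNA at 405 nm, two timepoints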
MPTP inh – permeability transition pore inhibition; isolated mouse mitochondria, Ca2+ swelling absorbance, 30 min; inhibition, % at 10 µM; 1.4% of 360,000 active; AID 602449;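 active = inhibition of 50% or more, scaled per plate between neutral and stimulator controls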;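 also: 0% = DMSO wells given calcium and 100% = 1 mM EGTA wells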
aDG glyco act – increases alpha dystroglycan glycosylation; AID 624168; 0.22% of 360,000 active; activation, % at 10 µM; Pro5-aDG cells, alpha-DG glycosylation AlphaScreen (IIH6); 0% Pro5, 100% B10-LARGE cell signal;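 active = activation of at least 8% versus controls, or a plate z-score of at least 8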;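 also: Pro5 are CHO cells carrying HIG-tagged alpha-DG that lacks glycosylation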
Rh123 counter – mitochondrial membrane potential, counter-screen | isolated mitochondria, Rhodamine 123 fluorescence | inhibition, % at 10 µM | AID 624504 | shares compounds with MPTP inh | 78% of 5,000 active; in the data active = inhibition above about 22%;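 also: 0% = DMSO vehicle and 100% = positive control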
MPTP abs DR – dose response confirmation of mitochondrial permeability transition pore inhibitors; shares compounds with MPTP inh; isolated mitochondria swelling, absorbance; IC50, µM; 58% of 780 active; AID 651561; in the data active = IC50 below about 20 µM
MPTP counter DR – MPTP inhibitor counter-screen activity, dose response. shares compounds with MPTP inh. isolated mitochondria counterscreen, fluorescence read-out. IC50, µM. 49% of 780 active. AID 651564; in the data active = IC50 below about 80 µM
An asterisk follows results filed as active; i = inactive; · = no result given. In the library only some 3.7% were active in any assay of this set; here they are far more common.

SMILES	procasp3 activ	NR3A LBD binder	procasp7 counter	MPTP inh	aDG glyco act	Rh123 counter	others
Cc1ccc(C(OCC(O)CNC(CO)C(O)c2ccc([N+](=O)[O-])cc2)c2ccccc2)cc1 (configuration not stated)	-4	-3	-3	85*	1	-10	MPTP abs DR=17*;MPTP counter DR=62*
O=C(Nc1ccc(OC(F)F)c(Cl)c1)c1cccc(OC(F)F)c1	-2	34*	6	97*	1	95*
Fc1ccc(CCNC(=S)Nc2ccc(F)c(Cl)c2)cc1	-1	35*	-4	103*	3	95*
NC(N)=Nc1nc(-c2ccccc2)c2cc(F)ccc2n1	-2	-3	2	82*	0	2	MPTP abs DR=6.2*;MPTP counter DR=47*
CCCCOc1ccc(Br)cc1/C(C)=N/NC1=NCCN1	-1	-1	2	67*	0	92*
Cc1ccc(Cl)cc1NC(=O)CC(O)(C(F)(F)F)C(F)(F)F	6	-6	-6	95*	0	93*
O=c1c2ccccc2nc(N/N=C/c2c(O)ccc3ccccc23)n1O	4	12*	5	52*	0	-19
CC1(C(=O)Nc2ccc(Cl)cc2)Cc2c(-c3ccc4c(c3)OCO4)ccnc2O1 (configuration not stated)	·	·	·	0	0	·
Cc1cc(Nc2ccc(F)c(F)c2)nc(-c2ccccc2O)n1	2	23*	1	90*	0	60*
Brc1ccc([C@H]2C=C[C@H]3CCCN4CC[C@H]2[C@@H]3[C@]42CO2)cc1	·	·	·	-1	0	·
COC(=O)[C@]12CCCCC=C1N(Cc1ccco1)C(=O)[C@H](CC(=O)NCCC(C)C)C2	·	·	·	0	0	·
CCn1cc(C(=O)OCC(=O)c2cc(C)n(-c3ccc(OC(F)F)cc3)c2C)c(=O)c2ccc(C)nc21	1	-8	4	2	0	·
COc1ccc(CNC(=S)Nc2cccc(Cl)c2)cc1	10	4	-8	75*	0	100*
COc1ccc(-c2noc(CCC(=O)Nc3cccc(C(=O)NC4CC4)c3)n2)cc1OC	·	·	·	0	0	·
Cc1cccc(N(C)S(=O)(=O)c2ccc3[nH]cc(C(=O)N4CCOCC4)c(=O)c3c2)c1	11	-1	4	1	0	·
COc1ccc(-c2nc3c(C)cc(Br)cn3c2Cc2ccsc2)cc1OC	·	·	·	-2	0	·
CCc1nc2ccc(C(=O)NCCC(C)C)cn2c1N(C)Cc1nccs1	·	·	·	-2	0	·
CN(C)CCNC(=O)C1Cc2c(-c3ccccc3Oc3ccccc3)ccnc2O1 (configuration not stated)	·	·	·	-2	0	·
CCN1C(=O)S/C(=C/c2ccc(Sc3nc4ccccc4[nH]3)o2)C1=O	1	-4	-1	80*	2	76*
CCOC(=O)/C=C/[C@H]1CCc2cccc(C)c2O1	7	1	14	3	0	·
CCNc1ccc(S(=O)(=O)N(C)C)cc1NCC(=O)Nc1ccc(F)c(Cl)c1	6	-3	3	59*	0	70*
COc1cccc(CN(C)c2nc(-c3cccs3)nc3ccccc23)c1	1	-4	8	6	1	·
c1ccc(COc2cccc(CNCc3cccnc3)c2)cc1	-3	-2	-4	1	0	·
CN(C)CC(O)c1ccc(C=Cc2ccc(Cl)cc2)cc1 (configuration not stated)	·	-9	·	97*	0	-11	MPTP abs DR=17*;MPTP counter DR=>80
C=CCSC1=N/C(=C\c2cc(OCC)c(OC(C)=O)c([N+](=O)[O-])c2)C(=O)S1	-8	-1	-22	98*	0	63*
O=C(/C=C/c1cccs1)Nc1ccncc1	-7	-7	1	-2	0	·
CC(C)CC(=O)Nc1nc(-c2ccc(S(=O)(=O)N3CCOCC3)cc2)cs1	·	0	·	0	1	·
Cc1ccc(N2C(=O)C(CN3CCOCC3)C2c2ccccc2)cc1 (configuration not stated)	0	0	0	2	0	·

From PubChem
